Measured values from ChEMBL document CHEMBL4184124, “Progress in antischistosomal N,N'-diaryl urea SAR” (Bioorg Med Chem Lett, 2018).
Values after ≈ are worked out from the molar mass of the structure shown. Active and inactive are the calls of the source. The calls are words filed in the database; no cut-off is given here.

Legend:
[1] = Kinetic solubility of the compound in phosphate buffer at pH 6.5 by nephelometric method; format: physicochemical; details: read-out: Kinetic_solubility
Method in brief: (§1)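 DMSO stocks spiked into pH 6.5 phosphate buffer or 0.01 M HCl (approx. pH 2.0); nephelometry gave a solubility concentration range.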

U2OS = experiment: Cytotoxicity against human U2OS cells; format: cell-based
Schistosoma mansoni [2] = experiment: Antischistosomal activity against newly transformed stage of Schistosoma mansoni measured after 72 hrs by microscopic analysis; format: functional, organism-based
Method in brief: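 Newly transformed schistosomula were first screened at 10 µM; compounds that killed them were then run as a concentration titration to derive IC50 values.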

[3] = Cmax in Swiss mouse at 100 mg/kg, po administered as single dose via gavage by LC-MS analysis; format: ADME, organism-based; parameters: dose 100 mg/kg, route oral; details: in vivo
Method in brief: (§2)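 Single 100 mg/kg oral dose given to non-infected male Swiss outbred mice; plasma sampled over 48 h post-dose; n=2 mice per time point, mean values. AUC taken to last measured concentration.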

HFF = experiment: Cytotoxicity against HFF; format: cell-based; details: Homo sapiens
[4] = AUC (0 to last) in Swiss mouse at 100 mg/kg, po administered as single dose via gavage by LC-MS analysis; format: ADME, organism-based; parameters: dose 100 mg/kg, time 0 - last, route oral; details: in vivo; method in brief: as §2
Schistosoma mansoni [5] = experiment: Antischistosomal activity against newly transformed stage of Schistosoma mansoni assessed as parasite death at 10 uM; format: functional, organism-based
Method in brief: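 Newly transformed schistosomula exposed at 10 µM as a screen for killing; active compounds then titrated to give IC50.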

[6] = Cytotoxicity against human HC04 cells; format: cell-based
[7] = Kinetic solubility of the compound in 0.01M HCl at pH 2 by nephelometric method; format: physicochemical; details: read-out: Kinetic_solubility; method in brief: as §1
[8] = Intrinsic clearance in mouse liver microsomes assessed per mg protein after 60 mins in presence of NADPH generating system; format: ADME, microsome; details: 1 h
[9] = Intrinsic clearance in human liver microsomes assessed per mg protein after 60 mins in presence of NADPH generating system; format: ADME, microsome; details: 1 h
[10] = Octanol-[…] partition coefficient, log D of the compound at pH 7.4 by RP-HPLC method
[11] = Plasma concentration in Swiss mouse at 100 mg/kg, po administered as single dose via gavage measured up to 48 hrs by LC-MS analysis; format: ADME, organism-based; method in brief: as §2
HEK293 = experiment: Cytotoxicity against HEK293 cells; format: cell-based; details: Homo sapiens
Schistosoma mansoni [12] = experiment: Antischistosomal activity against Schistosoma mansoni cercariae infected in NMRI mouse assessed as reduction in worm burden at 100 mg/kg, po administered as single dose via gavage measured after 21 days relative to control; format: functional; parameters: scale not given: the % may be the effect or the level left
Method in brief: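 Infected mice given a single 100 mg/kg oral dose; efficacy read as worm burden reduction (%).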

Schistosoma mansoni [13] = experiment: Antischistosomal activity against adult stage of Schistosoma mansoni measured after 72 hrs by microscopic analysis; format: functional, organism-based
Schistosoma mansoni [14] = experiment: Antischistosomal activity against Schistosoma mansoni infected in NMRI mouse assessed as reduction in worm burden at 400 mg/kg, po administered as single dose measured after 14 days relative to control; format: functional; parameters: scale not given: the % may be the effect or the level left
[15] = Cmax in mouse at 46.3 mg/kg, po; format: ADME, organism-based; parameters: dose 46.3 mg/kg, route oral; details: in vivo
[16] = Half-life in mouse at 46.3 mg/kg, po; format: ADME, organism-based; details: in vivo
Schistosoma mansoni [17] = experiment: Antischistosomal activity against Schistosoma mansoni Liberian cercariae measured after 72 hrs by microscopic analysis; format: functional, organism-based
Method in brief: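 Newly transformed schistosomula prepared from cercariae, first screened at 10 µM as a gate. Active compounds then went through a concentration titration to derive IC50 values.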

[18] = Half-life in Swiss mouse at 100 mg/kg, po administered as single dose via gavage by LC-MS analysis; format: ADME, organism-based; details: in vivo; method in brief: as §2
[19] = Tmax in Swiss mouse at 100 mg/kg, po administered as single dose via gavage by LC-MS analysis; format: ADME, organism-based; details: in vivo; method in brief: as §2
[20] = Drug uptake in Swiss mouse plasma at 100 mg/kg, po administered as single dose via gavage measured after 4 to 48 hrs by LC-MS analysis; format: ADME, organism-based; details: in vivo; method in brief: as §2
Schistosoma mansoni [21] = experiment: Antischistosomal activity against Schistosoma mansoni cercariae infected in NMRI mouse assessed as reduction in worm burden at 80 mg/kg, po administered as four consecutive dose via gavage measured after 21 days relative to control; format: functional; parameters: scale not given: the % may be the effect or the level left
Method in brief: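 Infected mice given four consecutive 80 mg/kg oral doses; efficacy read as worm burden reduction (%).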

[22] = Drug uptake in Swiss mouse plasma at 100 mg/kg, po administered as single dose via gavage measured after 2 hrs by LC-MS analysis; format: ADME, organism-based; details: in vivo; method in brief: as §2

Structure (SMILES) | solubility kinetic [1] [µg/mL] | solubility kinetic [7] [µg/mL] | CLH [8] [µL/min/mg] | CLH [9] [µL/min/mg] | chromatographic logD [10] | IC50 (U2OS) [µM] | IC50 (Schistosoma mansoni [2]) [µM] | Cmax [3] [µM] | IC50 (HFF) [µM] | AUC(0-t) [4] [µM·h] | Activity (Schistosoma mansoni [5]) | IC50 [6] [µM] | IC50 (HEK293) [µM] | Activity (Schistosoma mansoni [12]) [%] | IC50 (Schistosoma mansoni [13]) [µM] | other results
O=C(Nc1ccc2c(c1)OC(F)(F)O2)Nc1ccc(F)c(C(F)(F)F)c1 | < 1.6 | < 1.6 | < 7 | < 7 | 4.5 | > 100 | 0.21 | 27 | 67 | 989 | Active | > 100 | > 100 | 0 | 0.49 | concentration at 48 h [11]: > 5 µM
O=C(Nc1ccc(Cl)c(Cl)c1)Nc1ccc(Cl)c(Cl)c1 | – | – | – | – | – | – | – | – | – | – | – | – | – | 0 | – | Activity (Schistosoma mansoni [14]): 53%; Cmax [15]: 4.4 µM; half-life [16]: 4.7 h; IC50 (Schistosoma mansoni [17]): 0.8 µM
O=C(Nc1ccc2c(c1)OC(F)(F)O2)Nc1ccc2c(c1)OC(F)(F)O2 | < 1.6 | < 1.6 | 12 | < 7 | 4.4 | > 100 | 0.26 | 25 | 79 | 679 | Active | > 100 | > 100 | 0 | 0.49 | half-life [18]: 13 h; concentration at 48 h [11]: > 5 µM
N#Cc1ccc(NC(=O)Nc2ccc(F)c(C(F)(F)F)c2)cc1 | < 1.6 | < 1.6 | 12 | < 7 | 3.8 | > 100 | 1.6 | 31 | 60 | 216 | Active | > 100 | > 100 | 37 | 0.94 | half-life [18]: 2.7 h; Tmax [19]: 4 h
N#Cc1ccc(NC(=O)Nc2ccnc(C(F)(F)F)c2)cc1 | 1.6 to 3.1 (≈ 5.22 to 10.1 µM) | 1.6 to 3.1 (≈ 5.22 to 10.1 µM) | < 7 | < 7 | 3 | > 100 | 1.9 | 20 | > 100 | 175 | Active | > 100 | > 100 | 1.6 | 3.3 | half-life [18]: 2.3 h; Tmax [19]: 2 h
O=C(Nc1ccnc(C(F)(F)F)c1)Nc1ccnc(C(F)(F)F)c1 | 12.5 to 25 (≈ 35.7 to 71.4 µM) | 12.5 to 25 (≈ 35.7 to 71.4 µM) | < 7 | < 7 | 3 | > 100 | 2.4 | 40 | > 100 | 953 | Active | > 100 | > 100 | 20 | 0.88 | half-life [18]: 10 h; Tmax [19]: 4 h; Drug uptake [20]: Active
O=C(Nc1ccc(F)c(C(F)(F)F)c1)Nc1cnccn1 | < 1.6 | 1.6 to 3.1 (≈ 5.33 to 10.3 µM) | 160 | 210 | 3 | – | – | – | – | – | – | – | – | – | – | –
O=C(Nc1ccncc1)Nc1ccc(F)c(C(F)(F)F)c1 | 6.3 to 12.5 (≈ 21.1 to 41.8 µM) | 6.3 to 12.5 (≈ 21.1 to 41.8 µM) | 37 | 12 | 3.2 | – | 5.6 | – | – | – | Active | – | – | – | > 10 | –
O=C(Nc1ccnc(C(F)(F)F)c1)Nc1ccc2c(c1)OC(F)(F)O2 | 3.1 to 6.3 (≈ 8.58 to 17.4 µM) | 3.1 to 6.3 (≈ 8.58 to 17.4 µM) | 16 | < 7 | 3.7 | > 100 | 1.3 | 55 | 80 | 2270 | Active | > 100 | > 100 | 2.1 | 0.75 | concentration at 48 h [11]: > 5 µM
NC(=O)c1ccc(NC(=O)Nc2ccc(F)c(C(F)(F)F)c2)cc1 | 6.3 to 12.5 (≈ 18.5 to 36.6 µM) | 6.3 to 12.5 (≈ 18.5 to 36.6 µM) | 22 | 28 | 2.7 | – | – | – | – | – | – | – | – | – | – | –
O=C(Nc1ccnc(C(F)(F)F)c1)Nc1ccc(F)c(C(F)(F)F)c1 | 3.1 to 6.3 (≈ 8.44 to 17.2 µM) | 3.1 to 6.3 (≈ 8.44 to 17.2 µM) | < 7 | < 7 | 3.8 | > 100 | 0.74 | 56 | 71 | 1490 | Active | > 100 | > 100 | 50 | 0.66 | half-life [18]: 18 h; Tmax [19]: 7.5 h; Activity (Schistosoma mansoni [21]): 53%; Drug uptake [20]: Active
O=C(Nc1ccc(F)c(C(F)(F)F)c1)Nc1ccc(F)c(C(F)(F)F)c1 | – | < 1.6 | 7 | 10 | 4.5 | > 100 | 0.15 | 31 | 57 | 394 | Active | > 100 | > 100 | 40 | 0.19 | half-life [18]: 11 h; Drug uptake [22]: Active; Tmax [19]: 4 h; concentration at 48 h [11]: > 1 µM

More lines, main results first:

solubility kinetic [1] [µg/mL] | solubility kinetic [7] [µg/mL] | CLH [8] [µL/min/mg] | CLH [9] [µL/min/mg] | chromatographic logD [10] | Structure (SMILES) | IC50 (U2OS) [µM] | IC50 (Schistosoma mansoni [2]) [µM] | Cmax [3] [µM] | IC50 (HFF) [µM] | AUC(0-t) [4] [µM·h] | Activity (Schistosoma mansoni [5]) | IC50 [6] [µM] | IC50 (HEK293) [µM] | Activity (Schistosoma mansoni [12]) [%] | IC50 (Schistosoma mansoni [13]) [µM] | other results
12.5 to 25 (≈ 36.5 to 73 µM) | 1.6 to 3.1 (≈ 4.67 to 9.06 µM) | < 7 | < 7 | 1.6 | O=C(Nc1cccc(C(=O)O)c1)Nc1ccc(F)c(C(F)(F)F)c1 | – | – | – | – | – | – | – | – | – | – | –
6.3 to 12.5 (≈ 20.8 to 41.2 µM) | 12.5 to 25 (≈ 41.2 to 82.4 µM) | 108 | 73 | 3.2 | Cc1cc(NC(=O)Nc2ccc(F)c(C(F)(F)F)c2)on1 | – | – | – | – | – | – | – | – | – | – | –
12.5 to 25 (≈ 58.3 to 117 µM) | > 100 | 188 | < 7 | 1.3 | O=C(Nc1ccncc1)Nc1ccncc1 | – | – | – | – | – | – | – | – | – | – | –
1.6 to 3.1 (≈ 4.69 to 9.08 µM) | 1.6 to 3.1 (≈ 4.69 to 9.08 µM) | 69 | 81 | 3.3 | NC(=O)c1ccccc1NC(=O)Nc1ccc(F)c(C(F)(F)F)c1 | – | – | – | – | – | – | – | – | – | – | –
< 1.6 | < 1.6 | 14 | 16 | 3.6 | CC(=O)c1ccc(NC(=O)Nc2ccc(F)c(C(F)(F)F)c2)cc1 | – | – | – | – | – | – | – | – | – | – | –
12.5 to 25 (≈ 36.5 to 73 µM) | < 1.6 | < 7 | < 7 | 1.5 | O=C(Nc1ccc(C(=O)O)cc1)Nc1ccc(F)c(C(F)(F)F)c1 | – | – | – | – | – | – | – | – | – | – | –
6.3 to 12.5 (≈ 29.1 to 57.8 µM) | 6.3 to 12.5 (≈ 29.1 to 57.8 µM) | 157 | 18 | 0.8 | O=C(Nc1cnccn1)Nc1cnccn1 | – | – | – | – | – | – | – | – | – | – | –
12.5 to 25 (≈ 41.8 to 83.5 µM) | 50 to 100 (≈ 167 to 334 µM) | 154 | 13 | 3 | O=C(Nc1cccnc1)Nc1ccc(F)c(C(F)(F)F)c1 | – | – | – | – | – | – | – | – | – | – | –
< 1.6 | 1.6 to 3.1 (≈ 5.35 to 10.4 µM) | 705 | 188 | 3.7 | O=C(Nc1ccc(F)c(C(F)(F)F)c1)Nc1ccccn1 | – | – | – | – | – | – | – | – | – | – | –
